One series can be described thus: Safety and tolerability. Format: in vivo, human. A digest of the protocol:
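Safety population: all 19 patients aged 1 month to <2 years, with confirmed or high-risk invasive candidiasis, who received IV drug (3 mg/kg day 1, then 1.5 mg/kg daily, ≤1.1 mg/min, ≤35 days). Optional oral fluconazole was allowed after ≥10 days (confirmed cases) or ≥5 days (high-risk), to ≤49 days total. Treatment-emergent adverse events and all-cause mortality were recorded throughout the study and summarized descriptively.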

Series [1] has as its system invasive candidiasis, including candidemia (Candida species). Description: Global response, relapse and microbiologic outcome in invasive candidiasis. In kind it is in vivo, human. A digest of the protocol: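 Modified intent-to-treat patients (≥1 dose, microbiologically confirmed Candida infection) received IV drug: 3 mg/kg loading dose on day 1, then 1.5 mg/kg daily for ≤35 days. An optional switch to oral fluconazole (6–12 mg/kg/d, max 800 mg/d) was allowed after ≥10 days IV, to ≤49 days total. Global response was assessed at end of IV therapy, end of treatment, and week 2 and 6 follow-up. Relapse and new infection were also assessed. Analysis was descriptive.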

The test system of a further series is invasive candidiasis. As to conditions: cited from earlier work.
Series [2] in a line: PS80 plasma concentration in infants. As to conditions: infants receiving anidulafungin formulated with PS80. In kind it is in vivo, human.
Where [3] appears, read: safety population n = 19, all causalities, AEs up to 30 days after last dose.

“Also recorded” adds a separate entry of the source. *1 amine or outer side, *2 acyl side, *3 side chain or, on linkers, in order; H or OH if unused. Where a SMILES comes first, the peptide text is derived from it. Bridges are numbered along the chain shown (N, C = ends). [ ]: non-standard residue; d: D form. The star is where a group is joined. pTerphenylCO(4''-OnC5H11) = CCCCCOc1ccc(-c2ccc(-c3ccc(C(=O)*)cc3)cc2)cc1; Orn(4R-OH,5R-OH) = O=C([C@H](C[C@@H](O)[C@@H](O)N[*:3])N[*:1])[*:2]; hTyr(3S-OH,4S-OH) = N[C@H](C(=O)O)[C@H](O)[C@@H](O)c1ccc(O)cc1; Pro(3S-OH,4S-Me) = C[C@H]1CN[C@H](C(=O)O)[C@H]1O; Hyp = O=C(O)[C@@H]1C[C@@H](O)CN1

For the compound `CCCCCOc1ccc(-c2ccc(-c3ccc(C(=O)N[C@H]4C[C@@H](O)[C@@H](O)NC(=O)[C@@H]5[C@@H](O)[C@@H](C)CN5C(=O)[C@H]([C@@H](C)O)NC(=O)[C@H]([C@H](O)[C@@H](O)c5ccc(O)cc5)NC(=O)[C@@H]5C[C@@H](O)CN5C(=O)[C@H]([C@@H](C)O)NC4=O)cc3)cc2)cc1` [anidulafungin] ({pTerphenylCO(4''-OnC5H11)}-[Orn(4R-OH,5R-OH)]T[Hyp][hTyr(3S-OH,4S-OH)]T[Pro(3S-OH,4S-Me)]; lactam 1-C), the “Patients with treatment-related TEAEs” value in the series “Safety and tolerability” (3 of 19 patients) is reported as 15.8%. In the series “Safety and tolerability” (7 of 19 patients), the “Patients with severe TEAEs” value was determined as 36.8%. For the same compound, in “Safety and tolerability” (17 of 19 patients, safety population), the “Patients with TEAEs of any causality” value came to 89.5%. Besides, the Treatment-related deaths result in “Safety and tolerability” (safety population n = 19) is “no treatment-related deaths occurred; also recorded: No deaths were considered related to anidulafungin”. Besides, in “Safety and tolerability” (setting [3]), the “Incidence of TEAE: Device-related infection” value is 1 (5.3) n (%), the “Incidence of TEAE: Lower respiratory tract infection” value is given as 1 (5.3) n (%) and the “Incidence of TEAE: Upper respiratory tract infection” value is 1 (5.3) n (%). Moreover, in series [1] (11 of 16 patients, MITT, 1 month to <2 years), the “Global response success rate at EOIVT” value stood at 68.8%. Moreover, in series [1] (15 of 16), the “Patients achieving negative blood cultures” value amounted to 93.8%. For the same compound, the Resistance to anidulafungin entry in series [1] (Candida species) was “No resistance to anidulafungin was observed”. Further, the “Median time to first negative blood culture” value in series [1] (MITT population) was determined as 3 days. For the same compound, the “Relapse or new infection” value in series [1] (week 2 and week 6 follow-up visits) is recorded as “No patients relapsed or experienced new infection”. In addition, the “Global response of success at EOIVT in adults” value in the series with invasive candidiasis is listed as 75.6%.

On to `OC(Cn1cncn1)(Cn1cncn1)c1ccc(F)cc1F` [fluconazole], for which, in “Safety and tolerability” (6 patients switched to oral fluconazole 6-12 mg/kg/d), the “TEAEs related to fluconazole” value is reported as “No patients experienced TEAEs related to fluconazole”.

For the compound polysorbate 80 [PS80], the “Hepatotoxicity or PS80 accumulation” value in series [2] was “No hepatotoxicity or PS80 accumulation was detected”.

Values taken from article PMC7182240 (The Pediatric Infectious Disease Journal, 2020).
